What was measured:
[1] = molecular target: Sigma non-opioid intracellular receptor 1 (Rattus norvegicus, UniProt Q9R0C9); assay: Displacement of (-)-[3H]pentazocine from sigma 1 receptor in rat brain membrane after 120 mins; type: cell membranes
Rattus norvegicus = species on record: Rattus norvegicus; assay: Selectivity ratio of Ki for sigma 1 receptor in rat brain membrane to sigma 2 receptor in rat brain membrane; type: cell membranes
[2] = Displacement of [3H]di-o-tolylguanidine from sigma 2 receptor in rat brain membrane after 120 mins; type: cell membranes
Summary of the method: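 Rat whole-brain homogenate without cerebellum (400–500 μg) incubated with 3 nM [3H]DTG plus 300 nM (+)-pentazocine to mask sigma-1 sites. Filtration through PEI-soaked glass fiber, scintillation counting, run in duplicate. Ki by Cheng-Prusoff.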

[3] = Binding affinity to sigma 2 receptor
Summary of the method: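 Rat whole-brain homogenate without cerebellum (400–500 μg) incubated with 3 nM [3H]DTG plus 300 nM (+)-pentazocine to mask sigma-1 sites. […] Filtration through PEI-soaked glass fiber, scintillation counting, run in duplicate. Ki by Cheng-Prusoff.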

Sequence of Sigma non-opioid intracellular receptor 1 (Q9R0C9 whole entry): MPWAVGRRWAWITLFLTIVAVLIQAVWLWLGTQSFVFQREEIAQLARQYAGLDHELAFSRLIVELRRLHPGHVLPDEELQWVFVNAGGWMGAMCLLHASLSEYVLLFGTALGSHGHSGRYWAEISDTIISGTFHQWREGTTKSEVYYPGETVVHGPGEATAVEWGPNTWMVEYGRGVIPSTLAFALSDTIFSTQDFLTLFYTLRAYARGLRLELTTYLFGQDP

| Ki [3] | Compound | Ki [1] | Ratio Ki (Rattus norvegicus) | Ki [2] |
| --- | --- | --- | --- | --- |
| – | Fc1ccc(N2CCN(CCCCn3cc(-c4ccccc4)c4ccccc43)CC2)cc1 | 222 nM | 22.3 | 9.96 nM |
| – | c1ccc2c(c1)c(-c1ccoc1)cn2CCCCN1CCN(C2CCCCC2)CC1 | 34.5 nM | 3.4 | 10.1 nM |
| – | COc1cc2c(cc1OC)CN(CCCCn1cc(-c3ccccc3)c3ccccc31)CC2 | 714 nM | 15.4 | 46.3 nM |
| – | COc1cc2c(cc1OC)CN(CCCCn1cc(-c3ccoc3)c3ccccc31)CC2 | 614 nM | 51.1 | 12 nM |
| – | COc1cc2c(cc1OC)CN(CCCCn1ccc3cc(C(C)=O)ccc31)CC2 | 14.6 nM | 10.2 | 1.42 nM |
| – | COc1cc2c(cc1OC)CN(CCCCn1ccc3ccccc31)CC2 | 141 nM | – | – |
| – | CC(=O)c1ccc2c(ccn2CCCCN2CCN(C3CCCCC3)CC2)c1 | 5.33 nM | 2.3 | 2.31 nM |
| – | c1ccc(-c2cn(CCCCN3CCN(C4CCCCC4)CC3)c3ccccc23)cc1 | 92.4 nM | 7.5 | 12.3 nM |
| – | Fc1ccc(-c2cn(CCCCN3CCN(C4CCCCC4)CC3)c3ccccc23)cc1 | – | 4 | – |
| – | Fc1ccc(N2CCN(CCCCn3ccc4ccccc43)CC2)cc1 | 71.5 nM | 5.4 | – |
| 8.2 nM | COc1cc2c(cc1OC)CN(CCCCNC(=O)c1cc(Br)cc(OC)c1OC)CC2 | – | – | – |
| – | CC(=O)c1ccc2c(ccn2CCCCN2CCN(c3ccc(F)cc3)CC2)c1 | 2.13 nM | 0.6 | 3.3 nM |
| – | Fc1ccc(N2CCN(CCCCn3cc(-c4ccoc4)c4ccccc43)CC2)cc1 | 279 nM | 1.8 | 157 nM |

— ChEMBL document CHEMBL1828538, “Synthesis and pharmacological evaluation of indole-based sigma receptor ligands” (Eur J Med Chem, 2011)
